From ChEMBL document CHEMBL1124429, “Heterocyclic analogues of benzamide antiarrhythmic agents” (J Med Chem, 1989)
Active and inactive are the calls of the source.

How the values were obtained:
[1] = species on record: Canis familiaris; experiment: Percent change from control in the rate of rise of phase 0 of the action potential at 10 uM concentration on Canine Purkinje fibers.; design: species or system Canis lupus familiaris, Purkinje fiber; settings: dog
[2] = species on record: Canis familiaris; experiment: Maximum Percent change from control in the rate of rise of phase 0 of the action potential at 100 uM concentration on Canine Purkinje fibers.; type: Canis lupus familiaris, Purkinje fiber; settings: dog, in vitro
Method in brief: (§1)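 Isolated canine Purkinje fibers were superfused with physiological saline gassed with 95% O2/5% CO2 (pH 7.35–7.40) at 36 ± 0.5 °C. Paced at 1.0 Hz with 2-ms pulses at twice diastolic threshold. After up to 1 h stabilization, compounds were tested over 10^-8 to 10^-3 M, 30 min per concentration, one compound per fiber, with vehicle controls. Intracellular microelectrodes (3 M KCl) recorded Vmax and APD95; maximum percent change from control is reported with its concentration.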

[3] = species on record: Canis familiaris; experiment: Maximum Percent change from control in the rate of rise of phase 0 of the action potential at 30 uM concentration on Canine Purkinje fibers.; design: species or system Canis lupus familiaris, Purkinje fiber; settings: dog, in vitro; method in brief: as §1
[4] = species on record: Canis familiaris; experiment: Maximum percent change in conduction time (CT) at 100 uM concentration tested on Canine ventricular muscle fibre; type: functional, Canis lupus familiaris, Muscle tissue
Method in brief: (§2)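 Canine right ventricular papillary muscle strips were superfused at 36 ± 0.5 °C with saline gassed with 95% O2/5% CO2. Diastolic threshold was found with 2-ms stimuli at 4000 ms cycle length, then pacing at 4× threshold for 60 min equilibration. FRP was measured at 1000 ms cycle length by S1-S2 premature stimulus after every tenth S1. Conduction time came from a bipolar electrogram. Various compound concentrations were tested, one compound per strip, with vehicle controls. Percent change from control was taken at 10 µM, or the maximum change with its concentration; for N ≥ 3, mean with range.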

[5] = species on record: Canis familiaris; experiment: Maximum percent change in conduction time (CT) at 1 uM concentration tested on Canine ventricular muscle fibre; type: functional, Canis lupus familiaris, Muscle tissue; method in brief: as §2
[6] = species on record: Canis familiaris; experiment: Percent change from control in conduction time (CT) at 10 uM concentration tested on Canine ventricular muscle fibre.; type: functional, Canis lupus familiaris, Muscle tissue; method in brief: as §2
[7] = species on record: Canis familiaris; experiment: Maximum percent change in repolarization at 0.1 uM concentration on Canine Purkinje fibers.; type: functional, Canis lupus familiaris, Purkinje fiber; method in brief: as §1
[8] = species on record: Canis familiaris; experiment: Maximum percent change in repolarization at 100 uM concentration on Canine Purkinje fibers.; type: functional, Canis lupus familiaris, Purkinje fiber; method in brief: as §1
[9] = species on record: Canis familiaris; experiment: Maximum percent change in repolarization at 10 uM concentration on Canine Purkinje fibers.; type: functional, Canis lupus familiaris, Purkinje fiber; method in brief: as §1
[10] = species on record: Canis familiaris; experiment: Percent change in repolarization at 10 Purkinje fibers.; value ranges from 1-4; type: functional, Canis lupus familiaris, Purkinje fiber
Method in brief: (§3)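 Canine Purkinje fibers were held in oxygenated (95% O2–5% CO2) physiological saline, pH 7.35–7.40, at 36 ± 0.5 °C and paced at 1.0 Hz with 2-ms pulses at twice diastolic threshold. Intracellular microelectrodes (3 M KCl) recorded Vmax and APD95 simultaneously. After up to 1 h of stabilization, compounds were tested from 10^-8 to 10^-3 M with 30 min per concentration. One compound per fiber, with vehicle controls. For N ≥ 3, values are the mean with the range.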

[11] = species on record: Canis familiaris; experiment: Percent change from control in the functional refractory period (FRP) at 10 uM conc. on Canine ventricular muscle fibre.; design: species or system Canis lupus familiaris, Muscle tissue; method in brief: as §2
[12] = species on record: Canis familiaris; experiment: Maximum percent change in functional refractory period (FRP) at 100 uM on Canine ventricular muscle fibre.; design: species or system Canis lupus familiaris, Muscle tissue; method in brief: as §2
[13] = species on record: Cavia porcellus; experiment: Concentration of compound which gives a 20% decrease in contractile force was tested on papillary muscle of guinea pig, activity was expressed as EC-20; N.R. is not reached.; type: functional; settings: Muscle tissue
Method in brief: (§4)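 Contractile force measured in an isolated cardiac muscle preparation. Value is the concentration giving a 20% decrease in force of contraction. NR marks that this decrease was not reached. Values come from individual experiments; for N ≥ 3, the mean is given with the range.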

[14] = species on record: Canis familiaris; experiment: Maximum Percent change from control in the rate of rise of phase 0 of the action potential at 1 uM concentration on Canine Purkinje fibers.; design: species or system Canis lupus familiaris, Purkinje fiber; method in brief: as §1
[15] = species on record: Canis familiaris; experiment: Percent change from control in the rate of rise of phase 0 of the action potential at 10 uM concentration on Canine Purkinje fibers.; value ranges from 0-2; design: species or system Canis lupus familiaris, Purkinje fiber; settings: dog, in vitro
[16] = species on record: Canis familiaris; experiment: The maximum Percent change from control in the rate of rise of phase 0 of the action potential at 100 uM concentration on Canine Purkinje fibers.; design: species or system Canis lupus familiaris, Purkinje fiber; settings: dog; method in brief: as §3
[17] = species on record: Canis familiaris; experiment: The maximum Percent change from control in the rate of rise of phase 0 of the action potential at 1 uM concentration on Canine Purkinje fibers.; design: species or system Canis lupus familiaris, Purkinje fiber; settings: dog; method in brief: as §3
[18] = species on record: Canis familiaris; experiment: The maximum percent change in action potential (Vmax ) at concentration observed (0.1 uM ) was tested on Canine Purkinje fibers.; design: species or system Canis lupus familiaris, Purkinje fiber; settings: dog, in vitro; method in brief: as §3
[19] = species on record: Canis familiaris; experiment: Maximum percent change in conduction time (CT) at 0.1 uM concentration tested on Canine ventricular muscle fibre; type: functional, Canis lupus familiaris, Muscle tissue; method in brief: as §2
[20] = species on record: Canis familiaris; experiment: Percent change from control in conduction time (CT) at 10 uM concentration tested on Canine ventricular muscle fibre.; value ranges from -11.0-0; type: functional, Canis lupus familiaris, Muscle tissue; method in brief: as §2
[21] = species on record: Canis familiaris; experiment: Maximum percent change in repolarization at 100 uM concentration on Canine Purkinje fibers.; value ranges from 14-20; type: functional, Canis lupus familiaris, Purkinje fiber; method in brief: as §1
[22] = species on record: Canis familiaris; experiment: Percent change in repolarization at 10 Purkinje fibers; value ranges from -3.0-7.0.; type: functional, Canis lupus familiaris, Purkinje fiber; method in brief: as §3
[23] = species on record: Canis familiaris; experiment: Maximum percent change in functional refractory period (FRP) at 10 uM on Canine ventricular muscle fibre.; design: species or system Canis lupus familiaris, Muscle tissue; method in brief: as §2
[24] = species on record: Canis familiaris; experiment: Percent change from control in the functional refractory period (FRP) at 10 uM conc. on Canine ventricular muscle fibre.; value ranges from 11-23; design: species or system Canis lupus familiaris, Muscle tissue; method in brief: as §2
[25] = species on record: Canis familiaris; experiment: Percent change from control in conduction time (CT) at 10 uM concentration tested on Canine ventricular muscle fibre.; M is minimal(<10% change in CT); type: functional; settings: Canis lupus familiaris, Muscle tissue; method in brief: as §2
[26] = species on record: Canis familiaris; experiment: Percent change in repolarization at 10 Purkinje fibers.; type: functional, Canis lupus familiaris, Purkinje fiber; method in brief: as §3
[27] = species on record: Cavia porcellus; experiment: Concentration of compound which gives a 20% decrease in contractile force was tested on papillary muscle of guinea pig, activity was expressed as EC-20.; type: functional; settings: Muscle tissue; method in brief: as §4
[28] = species on record: Canis familiaris; experiment: Maximum Percent change from control in the rate of rise of phase 0 of the action potential at 100 uM concentration on Canine Purkinje fibers.; settings: dog, in vitro
[29] = species on record: Canis familiaris; experiment: Percent change from control in the rate of rise of phase 0 of the action potential at 10 uM concentration on Canine Purkinje fibers.; value ranges from -13 - -2; type: organism-based, Canis lupus familiaris, Purkinje fiber; settings: dog, in vitro
[30] = species on record: Canis familiaris; experiment: Maximum percent change in conduction time (CT) at 10 uM concentration tested on Canine ventricular muscle fibre; type: functional, Canis lupus familiaris, Muscle tissue; method in brief: as §2
[31] = species on record: Canis familiaris; experiment: Percent change in conduction time (CT) at 10 uM concentration tested on Canine ventricular muscle fibre; value ranges from -14-6; type: functional, Canis lupus familiaris, Muscle tissue
[32] = species on record: Canis familiaris; experiment: Maximum percent change in repolarization at 30 uM concentration on Canine Purkinje fibers.; type: functional, Canis lupus familiaris, Purkinje fiber; method in brief: as §1
[33] = species on record: Canis familiaris; experiment: Percent change in repolarization at 10 Purkinje fibers.; value ranges from -5 - 5; type: functional, Canis lupus familiaris, Purkinje fiber; method in brief: as §3
[34] = species on record: Canis familiaris; experiment: Percent change from control in the functional refractory period (FRP) at 10 uM conc. on Canine ventricular muscle fibre.; value ranges from -5-3; design: species or system Canis lupus familiaris, Muscle tissue; method in brief: as §2
[35] = species on record: Canis familiaris; experiment: Maximum percent change in functional refractory period (FRP) at 100 uM on Canine ventricular muscle fibre.; value ranges from 5-18; design: species or system Canis lupus familiaris, Muscle tissue; method in brief: as §2
[36] = species on record: Cavia porcellus; experiment: Concentration of compound ( ) which gives a 20% decrease in contractile force was tested on papillary muscle of guinea pig, activity was expressed as EC-20.; type: functional; settings: Muscle tissue; method in brief: as §4
[37] = species on record: Canis familiaris; experiment: Maximum percent change in functional refractory period(FRP) of compound (30 uM) was tested on Canine ventricular muscle fibre.; design: species or system Canis lupus familiaris, Muscle tissue; method in brief: as §2

Row | Vmax ([1]; in vitro) | Vmax [2] | Vmax [3] | SMILES | CT [4] | CT [5] | APD95 [8] | APD95 [9] | FRP [11] | FRP [12] | CT [25] | APD95 [26] | EC20 [27] | CT [30] | other results
1 | 0.3% | -7% | -12% | CCN(CC)CCNC(=O)c1c(O)cc(C)nc1C | -16% | -5% | 4% | 4% | 21% | 26% | – | – | – | – | CT [6]: -5%; APD95 [7]: 5%; APD95 [10]: 3%; EC20 [13]: Not reached; Vmax [14]: -5%
2 | – | – | – | CCN(CC)CCNC(=O)c1ccc(NC(C)=O)cc1 [ACECAINIDE] | 6% | -9% | – | – | – | 31% | – | – | – | – | Vmax [15]: 1%; Vmax [16]: 5%; Vmax [17]: 2%; Vmax [18]: 6%; CT [19]: -11%; CT [20]: -9.7%; APD95 [21]: 16.3%; APD95 [22]: 3%; FRP [23]: 23%; FRP [24]: 16.8%
3 | -3% | – | – | CCN(CC)CCNC(=O)c1cc(Cl)c(N)cc1OC [METOCLOPRAMIDE] | 17% | – | -17% | – | 17% | 33% | inactive | 1% | 10 µM | – | Vmax [28]: -25%
4 | – | -35% | -19% | CCN(CC)CCNC(=O)c1cc2cccc(O)c2[nH]1 | 16% | -3% | -28% | 5% | – | – | – | – | – | -14% | Vmax [29]: -7%; CT [31]: -3.3%; APD95 [32]: -9%; APD95 [33]: 0.7%; FRP [34]: -1%; FRP [35]: 10%; EC20 [36]: 30 µM
5 | – | -45% | – | CCN(CC)CCNC(=O)c1c(C)[nH]c(C)c1C | – | – | -5% | – | 1% | – | Minimal | 2% | 30 µM | -8% | Vmax ([1]; in vivo): -18%; FRP [37]: 6%
